Measured values reported in ChEMBL document CHEMBL1157487, “Discovery of potent CCR4 antagonists: Synthesis and structure-activity relationship study of 2,4-diaminoquinazolines” (Bioorg Med Chem, 2008).

Assays:
[1] = molecular target: T1, C-C chemokine receptor type 4 (Homo sapiens) (UniProt P51679); assay: Antagonist activity at human CCR4 receptor expressed in mouse B300-19 cells at 1 uM by [35S]GTPgammaS binding assay; type: functional, cell-based
T1 sequence (whole entry): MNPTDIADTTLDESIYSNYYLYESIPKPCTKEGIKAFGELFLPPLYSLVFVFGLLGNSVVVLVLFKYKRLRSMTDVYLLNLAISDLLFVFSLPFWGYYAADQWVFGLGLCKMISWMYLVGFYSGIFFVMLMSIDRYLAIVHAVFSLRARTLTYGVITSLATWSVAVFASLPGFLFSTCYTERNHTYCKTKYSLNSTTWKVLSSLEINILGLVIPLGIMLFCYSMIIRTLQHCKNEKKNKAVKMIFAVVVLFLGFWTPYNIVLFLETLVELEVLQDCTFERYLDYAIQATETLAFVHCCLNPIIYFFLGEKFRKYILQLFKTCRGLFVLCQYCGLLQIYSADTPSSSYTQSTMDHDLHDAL
Procedure, shortened: (§1)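 Membranes from human CCR4-expressing B300-19 cells (1 µg protein/well) with 150 pM [35S]GTPγS, 2 µM GDP, 3 nM MDC (CCL22), WGA SPA beads, test compound in 20 mM Hepes-NaOH pH 7.05, 100 mM NaCl, 5 mM MgCl2, 0.2% BSA; 1.5 h, 25 °C. Percent inhibition against no-compound and no-CCL22 controls. Duplicate, four concentrations, usually two determinations averaged. IC50 by non-linear fitting.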

[2] = molecular target: T1, C-C chemokine receptor type 4 (Homo sapiens); assay: Displacement of [125I]CCl22 from human CCR4 receptor expressed in mouse B300-19 cells at 1 uM by SPA; type: cell-based
Procedure, shortened: (§2)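 SPA on whole human CCR4-expressing B300-19 cells (2×10^5/well) with 25 pM [125I]CCL22 and WGA SPA beads, test compound, in 50 mM Hepes pH 7.4, 5 mM MgCl2, 1 mM CaCl2, 0.1% BSA; 2 h, 25 °C. Nonspecific binding defined with 10 nM unlabeled CCL22. Duplicate, four concentrations, usually two determinations averaged. IC50 by non-linear curve fitting.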

[3] = molecular target: T1, C-C chemokine receptor type 4 (Homo sapiens); assay: Antagonist activity at human CCR4 receptor expressed in mouse B300-19 cells assessed as CCL22-induced chemotaxis by bioluminescent assay; type: functional, cell-based
Procedure, shortened: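 Stably transfected B300-19 cells (human CCR4 cDNA, G418 selection) at 5×10^6 cells/mL in RPMI 1640 with 0.1% BSA, pretreated with test compound; placed over 3 nM human CCL22 in 5-µm-pore polycarbonate filter chambers, 3 h, 37 °C, 5% CO2. Migrated cells quantified by ATP bioluminescence. Controls without compound or without CCL22. Triplicate, four concentrations. IC50 by non-linear curve fitting.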

[4] = molecular target: T2, C-C chemokine receptor type 4 (Mus musculus) (UniProt P51680); assay: Antagonist activity at mouse CCR4 receptor expressed in mouse B300-19 cells assessed as CCL22-induced chemotaxis by bioluminescent assay; type: functional, cell-based
T2 sequence (whole entry): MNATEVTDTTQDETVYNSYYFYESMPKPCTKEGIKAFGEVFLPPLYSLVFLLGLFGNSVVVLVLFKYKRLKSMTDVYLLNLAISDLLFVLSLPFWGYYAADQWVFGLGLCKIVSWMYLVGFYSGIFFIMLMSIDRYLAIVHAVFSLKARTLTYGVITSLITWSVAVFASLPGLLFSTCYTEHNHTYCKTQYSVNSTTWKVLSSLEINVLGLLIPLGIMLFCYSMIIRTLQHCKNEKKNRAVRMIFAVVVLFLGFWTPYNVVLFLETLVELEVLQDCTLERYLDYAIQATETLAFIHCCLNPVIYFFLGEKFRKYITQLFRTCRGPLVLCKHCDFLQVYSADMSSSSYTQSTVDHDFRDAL
Procedure, shortened: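 Chemotaxis of B300-19 stable transformants carrying mouse CCR4 cDNA, suspended at 5×10^6 cells/mL in RPMI 1640 plus 0.1% BSA with test compound; 1 nM mouse CCL22 in lower wells, 5-µm pore filters, 3 h at 37 °C, 5% CO2. Migrated cells counted by ATP bioluminescence. Triplicate at four concentrations. IC50 from non-linear curve fit.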

[5] = molecular target: T3, C-C chemokine receptor type 4 (Homo sapiens, UniProt P51679); assay: Antagonist activity at human CCR4 receptor expressed in mouse B300-19 cells by [35S]GTPgammaS binding assay; type: functional, cell-based; procedure, shortened: as §1
T3 sequence (P51679 whole entry): T1 sequence (whole entry)

[6] = molecular target: T3, C-C chemokine receptor type 4; assay: Displacement of [125I]CCl22 from human CCR4 receptor expressed in mouse B300-19 cells by SPA; type: cell-based; procedure, shortened: as §2
[7] = molecular target: T1, C-C chemokine receptor type 4 (Homo sapiens); assay: Antagonist activity at human CCR4 receptor expressed in mouse B300-19 cells assessed as CCL22-induced chemotaxis at 1 uM by bioluminescent assay; type: functional, cell-based

Row | Compound | inhibition [1] [%] | inhibition [2] [%] | Activity [3] [µM] | Activity [4] [µM] | IC50 [5] [nM] | IC50 [6] [nM] | inhibition [7] [%]
1 | COc1cc2nc(N3CCC(N4CCCC4)CC3)nc(N(C)C)c2cc1OC | < 0 | < 0 | – | – | – | – | –
2 | COc1cc2nc(N3CCN(C4CCCCC4)CC3)nc(NC3CCCCCC3)c2cc1OC | 10 | 0 | 0.23 | 0.21 | 55 | – | –
3 | COc1cc2nc(N3CCC(N4CCCC4)CC3)nc(NC3CCN(Cc4ccccc4)CC3)c2cc1OC | 4 | < 0 | – | – | – | – | –
4 | COc1cc2nc(N3CCN(C(C)C)CC3)nc(NC3CCCCCC3)c2cc1OC | 68 | 68 | – | – | 220 | 660 | –
5 | COc1cc2nc(N3CCC(N4CCCC4)CC3)nc(NC3CCCC3)c2cc1OC | 18 | 17 | – | – | – | – | –
6 | COc1cc2nc(N3CCC(N4CCCC4)CC3)nc(NCCc3ccccc3)c2cc1OC | 7 | 4 | – | – | – | – | –
7 | CCNc1nc(N2CCC(N3CCCC3)CC2)nc2cc(OC)c(OC)cc12 | 3 | < 0 | – | – | – | – | –
8 | COc1cc2nc(N3CCC(C(N)=O)CC3)nc(NC3CCCCCC3)c2cc1OC | 17 | < 0 | – | – | – | – | –
9 | COc1cc2nc(C3CCN(C4CCCCC4)CC3)nc(NC3CCCCCC3)c2cc1OC | 10 | – | – | – | 510 | – | 12
10 | COc1cc2nc(N3CCC(N4CCCC4)CC3)nc(NCc3ccccc3)c2cc1OC | 10 | < 0 | – | – | – | – | –
11 | COc1cc2nc(NCCCN3CCCC3)nc(NC3CCCCCC3)c2cc1OC | 35 | 16 | – | – | – | – | –
12 | COc1cc2nc(NCc3cccs3)nc(NC3CCCCCC3)c2cc1OC | 0 | < 0 | – | – | – | – | –
13 | COc1cc2nc(N3CCC(N4CCCC4)CC3)nc(NC3CCC(C(C)(C)C)CC3)c2cc1OC (centres undefined) | 11 | < 0 | – | – | – | – | –
14 | COc1cc2nc(N3CCC(Cc4ccccc4)CC3)nc(NC3CCCCCC3)c2cc1OC | 1 | < 0 | – | – | – | – | –
15 | COc1cc2nc(N3CCC(O)CC3)nc(NC3CCCCCC3)c2cc1OC | < 0 | 3 | – | – | – | – | –
16 | COc1cc2nc(N3CCC(N4CCCC4)CC3)nc(NC3CCCCCCC3)c2cc1OC | 71 | 54 | – | – | 200 | 1200 | –
17 | COc1cc2nc(N3CCC(N4CCCC4)CC3)nc(NC3CCCCNC3=O)c2cc1OC (centres undefined) | 16 | 16 | – | – | – | – | –
18 | COc1cc2nc(N3CCN(C)CC3)nc(NC3CCCCCC3)c2cc1OC | 13 | < 0 | – | – | – | – | –
19 | COc1cc2nc(NC(C)C)nc(NC3CCCCCC3)c2cc1OC | < 0 | 6 | – | – | – | – | –
20 | COc1cc2nc(N3CCCCC3)nc(NC3CCCCCC3)c2cc1OC | 7 | 11 | – | – | – | – | –

Row | Compound | inhibition [1] [%] | inhibition [2] [%] | Activity [3] [µM] | Activity [4] [µM] | IC50 [5] [nM] | IC50 [6] [nM] | inhibition [7] [%]
21 | c1ccc2c(NC3CCCCCC3)nc(N3CCC(N4CCCC4)CC3)nc2c1 | 10 | – | 1.4 | – | 200 | – | –
22 | COc1cc2nc(NCCN3CCCCC3)nc(NC3CCCCCC3)c2cc1OC | 1 | 18 | – | – | – | – | –
23 | COc1cc2nc(N(C)CCc3ccccc3)nc(NC3CCCCCC3)c2cc1OC | < 0 | < 0 | – | – | – | – | –
24 | COc1ccc2c(NC3CCCCCC3)nc(N3CCC(N4CCCC4)CC3)nc2c1 | 10 | – | 0.12 | 0.22 | 13 | – | –
25 | COc1cc2nc(N3CCC(N4CCCC4)CC3)nc(N3CCOCC3)c2cc1OC | < 0 | 2 | – | – | – | – | –
26 | COc1cc2nc(N3CCC(NC4CCCC4)CC3)nc(NC3CCCCCC3)c2cc1OC | < 0 | 4 | 0.1 | – | 13 | – | –
27 | COc1cc2nc(N3CCC(N4CCCC4)CC3)nc(N3CCCCC3)c2cc1OC | 8 | 19 | – | – | – | – | –
28 | COc1cc2nc(N3CCC(N4CCC(F)CC4)CC3)nc(NC3CCCCCC3)c2cc1OC | 10 | 0 | 0.31 | 0.6 | 32 | – | –
29 | COc1cc2nc(N3CCN(c4ccccc4)CC3)nc(NC3CCCCCC3)c2cc1OC | 7 | 7 | – | – | – | – | –
30 | COc1ccc2nc(N3CCC(N4CCCC4)CC3)nc(NC3CCCCCC3)c2c1 | 10 | – | 0.41 | 0.8 | 31 | – | –
31 | COc1cc2nc(NCCCN3CCCC3=O)nc(NC3CCCCCC3)c2cc1OC | 8 | 8 | – | – | – | – | –
32 | COc1cc2nc(NCc3ccccc3)nc(NC3CCCCCC3)c2cc1OC | 13 | < 0 | – | – | – | – | –
33 | COc1cc2nc(N3CCC(N4CCCCC4)CC3)nc(NC3CCCCCC3)c2cc1OC | 92 | 100 | 0.14 | 0.039 | 18 | 73 | –
34 | COc1cc2nc(NCCc3ccccc3)nc(NC3CCCCCC3)c2cc1OC | 16 | < 0 | – | – | – | – | –
35 | COc1cc2nc(N3CCC(N(C)C4CCCC4)CC3)nc(NC3CCCCCC3)c2cc1OC | 10 | 0 | 0.12 | 0.35 | 18 | – | –
36 | COc1cc2nc(N3CCC(N(C)C)CC3)nc(NC3CCCCCC3)c2cc1OC | 65 | 77 | – | – | 260 | 730 | –
37 | COc1cc2nc(N3CCC(C)CC3)nc(NC3CCCCCC3)c2cc1OC | 12 | 15 | – | – | – | – | –
38 | CCOC(=O)N1CCC(Nc2nc(N3CCC(N4CCCC4)CC3)nc3cc(OC)c(OC)cc23)CC1 | 10 | 6 | – | – | – | – | –
39 | COc1cc2nc(N3CCOCC3)nc(NC3CCCCCC3)c2cc1OC | < 0 | 8 | – | – | – | – | –
40 | COc1cc2nc(N3CCC(N4CCCC4)CC3)nc(NC3CCCCC3)c2cc1OC | 71 | 54 | – | – | 480 | 1900 | –
